According to ChEMBL document CHEMBL4819012, “Discovery of novel 2-aryl-3-sulfonamido-pyridines (HoAns) as microtubule polymerization inhibitors with potent antitumor activities” (Eur J Med Chem, 2021):
Calls of active or inactive are those of the source. The calls are words filed in the database; no cut-off is given here.

Tests used:
PANC-1 [1] = assay: Antiproliferative activity against human PANC-1 cells assessed as cell viability measured after 72 hrs by MTS method; type: functional, cell-based; conditions: PANC-1, 72 h
Procedure, shortened: (§1)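 Log-phase cells plated at 5×10^3–6×10^3 per well for 24 h, then given graded compound concentrations in fresh medium for 72 h, five replicate wells. Medium replaced with medium containing 10% MTS, 30 min or more at 37 °C in dark; OD 490 nm read. IC50 by nonlinear regression; mean ± SD of at least three experiments.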

HUVEC [2] = assay: Cytotoxicity against human HUVEC cells assessed as inhibition of cell proliferation measured after 24 hrs by MTS assay; type: cell-based
Procedure, shortened: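 HUVECs exposed to graded concentrations for 24 h; viability read by MTS assay; IC50 reported as mean ± SD.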

SW-620 [3] = assay: Induction of apoptosis in human SW-620 cells assessed as late apoptotic cells at 1 uM measured after 24 hrs by PI/Annexin V staining based flow cytometry assay (reference value: 3.66%); type: functional
[4] = Antiproliferative activity against human HCCLM3 cells assessed as cell viability measured after 72 hrs by MTS method; type: functional, cell-based; conditions: HCCLM3, 72 h; procedure, shortened: as §1
PANC-1 [5] = assay: Induction of cell cycle arrest in human PANC-1 cells assessed as accumulation of cells in S phase at 1 uM measured after 24 hrs by PI staining based flow cytometry method (reference value: 65%); type: functional
SW-620 [6] = assay: Induction of apoptosis in human SW-620 cells assessed as early apoptotic cells at 1 uM measured after 24 hrs by PI/Annexin V staining based flow cytometry assay (reference value: 2.41%); type: functional
RKO [7] = assay: Induction of apoptosis in human RKO cells assessed as early apoptotic cells at 1 uM measured after 24 hrs by PI/Annexin V staining based flow cytometry assay (reference value: 2.58%); type: functional
RKO [8] = assay: Induction of apoptosis in human RKO cells assessed as necrotic cells at 1 uM measured after 24 hrs by PI/Annexin V staining based flow cytometry assay (reference value: 0.01%); type: functional
SW-620 [9] = assay: Induction of cell cycle arrest in human SW-620 cells assessed as accumulation of cells in G1 phase at 1 uM measured after 24 hrs by PI staining based flow cytometry method (reference value: 40.06%); type: functional
[10] = Toxicity against Athymic nude mouse xenografted with SW-620 cells assessed as changes in body weight at 25 mg/kg per two days, po measured after 20 days; type: organism-based; conditions: in vivo, 480 h, time 20 day
Procedure, shortened: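 Nude mice given 5×10^6 SW620 cells s.c. into the right armpit; at ~100 mm³ randomized (n = 6). Dosed orally at 25 mg/kg every 2 days in DMSO:corn oil 1:9 (100 μL) for 20 days; vehicle controls dosed on the same schedule. Body weight recorded every 2 days.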

Tubulin (Homo sapiens) = Tubulin (Homo sapiens) (UniProt P68371+Q9H4B7+P0DPH7+P68366+Q13509+Q71U36+P04350+Q3ZCM7+P07437+P68363+Q9BQE3+Q6PEY2+Q13885+Q9BVA1+Q9BUF5); assay: Inhibition of tubulin polymerization in human RKO cells assessed as morphology changed to fusiform at 1 uM measured 24 hrs by DAPI staining based immunoflourescence assay; type: cell-based; conditions: in the assay text read “changed to round from fusiform” for “changed to fusiform”
Procedure, shortened: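 RKO cells on coverslips (2.5×10^5 per well) incubated overnight, then treated for 24 h at 0.5 or 1 μM, DMSO, or 1 μM comparators. Fixed in cold methanol 10 min, permeabilized with 0.25% Triton X-100, blocked in 1% BSA at 4 °C overnight. Stained with anti-β-tubulin (1:100, 2 h RT) and Alexa Fluor 594 secondary (1:500, 1 h), nuclei with DAPI; imaged by fluorescence microscopy.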

SW-620 [11] = assay: Antitumour activity against human SW-620 cells xenografted in Athymic nude mouse assessed as decrease in tumour growth at 25 mg/kg per two days, po measured after 20 days; type: functional; design: scale not given: the % may be the effect or the level left; conditions: time 20 day
Procedure, shortened: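 Nude mice inoculated s.c. in right armpit with 5×10^6 SW620 cells in 125 µL PBS; at about 100 mm³ randomized, n = 6. Dosed orally 25 mg/kg every 2 days for 20 days in DMSO:corn oil 1:9. Tumour volume (L×W²/2) and body weight measured every 2 days; inhibition from final tumour weight vs vehicle.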

RKO [12] = assay: Induction of apoptosis in human RKO cells assessed as increase in ROS levels at 0.5 uM measured after 24 hrs by DCFH-DA staining based flow cytometry method relative to control; type: functional
Procedure, shortened: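 Cells at 5×10^5 per well exposed to 0.25 or 0.5 µM for 24 h, then loaded with 5 µM DCFH-DA in serum-free medium 30 min at 37 °C; washed, harvested, read by flow cytometry (ex 488/em 525 nm). ROS given as ratio of treated to control; at least three experiments.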

SW-620 [13] = assay: Induction of cell cycle arrest in human SW-620 cells assessed as accumulation of cells in G2 phase at 1 uM measured after 24 hrs by PI staining based flow cytometry method (reference value: 13.83%); type: functional
RKO [14] = assay: Antiproliferative activity against human RKO cells assessed as cell viability measured after 72 hrs by MTS method; type: functional, cell-based; procedure, shortened: as §1
SK-BR-3 = assay: Antiproliferative activity against human SK-BR-3 cells assessed as cell viability measured after 72 hrs by MTS method; type: functional, cell-based; conditions: SK-BR-3, 72 h; procedure, shortened: as §1
SW-620 [15] = assay: Induction of cell cycle arrest in human SW-620 cells assessed as reduction in cdc2 expression at 0.5 to 1 uM measured after 24 hrs by western blot assay; type: functional, cell-based; conditions: dose 0.5-1 µM
Procedure, shortened: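 RKO or SW620 cells (4×10^5–5×10^5 per well) exposed to 0.5 or 1 μM or DMSO for 24 h. Lysed in SDS loading buffer, boiled, run on 8–15% SDS-PAGE and moved to PVDF. Blocked in 5% milk, probed overnight at 4 °C with anti-Cdc2 or anti-cyclin B1 (1:1000), β-actin as reference. HRP secondary and ECL detection. Done at least three times.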

SW-620 [16] = assay: Antiproliferative activity against human SW-620 cells assessed as inhibition of cell proliferation measured after 24 hrs by crystal violet staining based colony-formation assay; type: functional; conditions: dose 0.125-1 µM
Procedure, shortened: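 RKO or SW620 cells plated at 1000 cells/well overnight, exposed to 0.125–1 µM for 24 h, then grown 10 days in fresh medium. Colonies fixed in methanol 15 min, stained with 0.1% crystal violet 30 min, photographed; colonies of more than 50 cells counted.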

[17] = target: Tubulin beta (Homo sapiens) (UniProt P68371+Q9H4B7+Q13509+P04350+Q3ZCM7+P07437+Q13885+Q9BVA1+Q9BUF5+A6NNZ2); assay: Inhibition of N,N'-Ethylenebis(iodoacetamide) binding to beta tubulin in human SW-620 cells preincubated for 2 hrs followed by addition of EBI and measured after 2 hrs by western blot assay; type: cell-based; conditions: dose 10-40 µM
Procedure, shortened: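 SW620 cells (5×10^5 per well) pretreated for 2 h with 10, 20 or 40 μM of test agent or DMSO, then given 100 μM EBI for 2 h. Lysed in SDS loading buffer. β-tubulin and β-tubulin–EBI adduct bands resolved by western blot probed with anti-β-tubulin.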

HUVEC [18] = assay: Anti-vascular activity against human HUVEC cells assessed as inhibition of cell migration at 0.5 to 1 uM measured after 24 hrs by cell migration assay; type: functional, cell-based; conditions: dose 0.5-1 µM

| IC50 (PANC-1 [1]) | inhibition (Tubulin (Homo sapiens)) | IC50 (SK-BR-3) | inhibition [17] | Compound | IC50 (HUVEC [2]) | Activity (SW-620 [3]) | IC50 [4] | Activity (PANC-1 [5]) | Activity (SW-620 [6]) | Activity (RKO [7]) | Activity (RKO [8]) | Activity (SW-620 [9]) | Activity [10] | Activity (SW-620 [11]) | fold change (FC) (RKO [12]) | Activity (SW-620 [13]) | IC50 (RKO [14]) | Activity (SW-620 [15]) | Activity (SW-620 [16]) | Activity (HUVEC [18]) |
| --- | --- | --- | --- | --- | --- | --- | --- | --- | --- | --- | --- | --- | --- | --- | --- | --- | --- | --- | --- | --- |
| 837 nM | Active | 143 nM | – | COc1ccc(S(=O)(=O)Nc2cccnc2Nc2ccc(O)cc2)cc1 [ABT-751] | 9200 nM | 4.322% | 671 nM | 33.13% | 8.35% | 10.16% | 0.1% | 37.86% | Non-Toxic | 49.3% | 2 | 17.69% | 633 nM | – | – | – |
| 729 nM | Active | 431 nM | Dose-Dependent Effect | COc1ccc(S(=O)(=O)Nc2cccnc2-c2ccc(C#N)c(F)c2)cc1 | 8900 nM | 4.26% | 963 nM | 40.54% | 10.09% | 36.65% | 0.17% | 8.05% | Non-Toxic | 53.6% | 1.5 | 76.28% | 170 nM | Active | Dose-Dependent Effect | Dose-Dependent Effect |
